This note sets out measurements from ChEMBL document CHEMBL3792340, “Novel benzylidenephenylpyrrolizinones with pleiotropic activities potentially useful in Alzheimer's disease treatment” (Eur J Med Chem, 2016).

Data set [1] in a line: Permeability of the compound at 100 uM at pH 7.4 after 4 hrs by PAMPA-BBB assay.
Data set [2] in a line: Antioxidant activity assessed as DPPH radical scavenging activity after 30 mins by microplate reader method. It is filed as physicochemical. The procedure, abridged: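 Compounds diluted from DMSO stock into absolute ethanol, incubated with 100 μM DPPH for 30 min at room temperature in the dark; absorbance at 517 nm. Scavenging % = (Acontrol−Asample)/Acontrol×100 versus vehicle control.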

The nature of data set [3]: Antioxidant activity assessed as nitric oxide radical scavenging activity at 40 uM after 3 hrs by Griess assay. It counts as physicochemical. Summed up: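 Sodium nitroprusside (50 mM stock in phosphate buffer pH 7.4) mixed with test compound and phosphate buffer, incubated 3 h at 37.4 °C. Aliquot diluted with Griess reagent, absorbance read after 20 min at 546 nm. Inhibition = (Acontrol−Atest)/Acontrol×100; triplicate.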

Data set [4] is described as follows: Metal chelating activity of the compound assessed as formation of copper complex at 50 uM after 10 mins by UV-visible spectroscopy. It is filed as physicochemical. The procedure, abridged:
(§1)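 Compound in methanol (from 50 mM DMSO stock) at 50 μM mixed with equimolar CuCl2 or FeCl2, 10 min at room temperature; spectra scanned 230–600 nm at 298 K. Difference spectra obtained by subtracting the metal-alone spectrum from the mixture spectrum.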

Data set [5] in a line: Metal chelating activity of the compound assessed as formation of iron complex at 50 uM after 10 mins by UV-visible spectroscopy. It is filed as physicochemical. Summed up:
as §1

Data set [6] is described as follows: Cytotoxicity against human KB cells assessed as inhibition of cell proliferation at 10^-5 M after 72 hrs by MTS assay relative control. It counts as cell-based. Summed up: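 KB nasopharyngeal carcinoma cells in D-MEM with 10% fetal calf serum and antibiotics under 5% CO2; 1000 cells/well, treated 24 h after plating with compounds in DMSO (1% final), exposed 72 h. MTS read at 490 nm; inhibition = (1−OD treated/OD control)×100, triplicate.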

The target in data set [7] is Amyloid-beta precursor protein (Homo sapiens) (UniProt P05067). Briefly: Inhibition of Amyloid beta (1 to 42) (unknown origin) self aggregation at 10 uM measured every 5 mins with shake for 15 secs by ThT fluorescence assay relative to control. Summed up: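 Aβ1-42 (85 μL at 250 μg/mL) with thioflavin T (10 μL at 2 mM) and compound (1 μL of 1 mM) in 100 μL kit buffer; control without compound plus blanks. Fluorescence at 37 °C every 5 min, 15 s shaking between reads, Ex/Em 440/484 nm. Inhibition = 100 − (IFi/IFo×100).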
Sequence of Amyloid-beta precursor protein (Homo sapiens) (P05067 whole entry): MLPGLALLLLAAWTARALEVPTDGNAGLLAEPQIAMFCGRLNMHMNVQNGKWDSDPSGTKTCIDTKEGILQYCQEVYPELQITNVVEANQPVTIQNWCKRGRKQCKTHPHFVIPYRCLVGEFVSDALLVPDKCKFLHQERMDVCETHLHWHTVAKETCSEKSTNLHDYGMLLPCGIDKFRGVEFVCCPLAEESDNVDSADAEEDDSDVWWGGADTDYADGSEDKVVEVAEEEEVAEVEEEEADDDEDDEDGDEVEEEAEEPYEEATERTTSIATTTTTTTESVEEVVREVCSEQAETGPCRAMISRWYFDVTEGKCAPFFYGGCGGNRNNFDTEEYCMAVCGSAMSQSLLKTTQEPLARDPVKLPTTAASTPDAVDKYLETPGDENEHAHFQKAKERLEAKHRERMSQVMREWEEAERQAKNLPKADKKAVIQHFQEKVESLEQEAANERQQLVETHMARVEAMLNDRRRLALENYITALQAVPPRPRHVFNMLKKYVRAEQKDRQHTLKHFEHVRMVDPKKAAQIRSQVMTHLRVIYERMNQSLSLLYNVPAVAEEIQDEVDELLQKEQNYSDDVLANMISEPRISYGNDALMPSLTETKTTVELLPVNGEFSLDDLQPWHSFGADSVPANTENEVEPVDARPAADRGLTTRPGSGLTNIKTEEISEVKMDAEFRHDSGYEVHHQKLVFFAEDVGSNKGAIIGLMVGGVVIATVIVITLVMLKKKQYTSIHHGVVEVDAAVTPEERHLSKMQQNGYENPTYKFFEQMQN

The nature of data set [8]: Antioxidant activity assessed as FeCl2-induced lipoperoxidation at 40 uM incubated for 2 hrs in dark by ferric thiocyanate method.
Data set [9] can be described thus: Half life in 10 mM phosphate buffer at 20 uM at pH 7.4 at 25 degC by UHPLC analysis. It counts as physicochemical. The procedure, abridged: (§2)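 20 μM compound (from 10 mM DMSO stock) in 10 mM phosphate buffer pH 7.4, ionic strength 150 mM with KCl, at 25 °C, n=3. Sampled at 6 times over 0 to 5 or 8 h by UHPLC-PDA on a C18 column with water/acetonitrile gradient (0.01% formic acid). Half-life from exponential regression of disappearance versus time.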

Data set [10] can be described thus: Binding affinity to Cu2+ assessed as dissociation constant after 10 to 60 mins by UV-visible spectra analysis. The procedure, abridged: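 In methanol–10 mM Tris pH 7.4 (8:2 v/v), compound 0–200 μM incubated with or without CuCl2 50 μM; scans 230–600 nm after 10 and 60 min. Absorbance difference at each compound's specific wavelength gave complex and free-ligand concentrations using the saturation maximum and stoichiometry from Job plots (total 100 μM, varying mole fraction).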

Data set [11] in a line: Binding affinity to Cu2+ assessed as association constant after 10 to 60 mins by UV-visible spectra analysis. The procedure, abridged: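 Ligand titration in methanol–10 mM Tris pH 7.4 (8:2, v/v): compound 0 to 200 μM incubated with or without CuCl2 (50 μM), room temperature. Scanned 230–600 nm at 10 and 60 min. Difference spectra (mixture minus compound) read at each compound's specific wavelength give bound complex and free ligand, using stoichiometry from Job plots at 100 μM total.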

Data set [12] in a line: Chemical stability in 10 mM phosphate buffer at 20 uM at pH 7.4 at 25 degC after 5 hrs by UHPLC analysis. It counts as physicochemical. Particulars: pH 7.4, 5 h; call rule not given here. The procedure, abridged: as §2

The structures appear in SMILES notation.

Consider `Cn1c(=O)c2[nH]cnc2n(C)c1=O.O` [THEOPHYLLINE], for which the “log Pe” value in data set [1] is reported as less than -6.

Turning to `COc1cc(/C=C/C(=O)CC(=O)/C=C/c2ccc(O)c(OC)c2)ccc1O` [CURCUMIN], in data set [2], the EC50 was 19.2 µM. Besides, the Activity in data set [3] is given as 60.4%; in data set [4], “Active”; in data set [5], “Active”. For the same compound, the inhibition at 72 h, 10 µM in [6] came out at 83%.

Consider `COc1cc(/C=C2/C(=O)c3cccn3C2c2ccccc2)ccc1O` (centres undefined), for which the half-maximal effective concentration (EC50) in data set [2] is greater than 250 µM. For the same compound, the Activity in data set [3] is listed as 51.7%; in [4], “Not Active”. Further, the inhibition in data set [7] is 14.5%. In data set [6], the inhibition at 72 h, 10 µM was determined as 24%. Besides, in data set [8], the peroxidation % was found to be 67.4%.

In the case of `COc1ccc(C2/C(=C\c3ccc(O)c(OC)c3)C(=O)c3cccn32)cc1O` (centres undefined), the EC50 in data set [2] amounted to 99.5 µM. For the same compound, the figures for the Activity in data set [3], in data set [4] and in data set [5] were 55.1%, “Active” and “Active”, respectively. This compound also came in with an inhibition in data set [7] of 12.8%. In data set [6], the inhibition at 72 h, 10 µM is 29%. Besides, in [8], the peroxidation % is on record as 56.4%.

On to `COc1cc(C2/C(=C\c3cc(OC)c(O)c(OC)c3)C(=O)c3cccn32)ccc1O` (centres undefined), for which the concentration for a half-maximal effect (EC50) in data set [2] worked out at 246 µM. Also, the values for the Activity in [3], in data set [4] and in data set [5] were 35.3%, “Not Active” and “Not Active”, respectively. The compound also gave an inhibition in data set [7] of 30.1%. The inhibition at 72 h, 10 µM in data set [6] turned out to be 0%. Also, in data set [8], the peroxidation % worked out at 70.4%.

For the compound `COc1ccc(C2/C(=C\c3ccc(O)c(O)c3)C(=O)c3cccn32)cc1O` (centres undefined), in data set [2], the EC50 stood at 12.8 µM. Further, the Activity was 57.5% in data set [3], “Active” in data set [4] and “Active” in [5]. In data set [7], this compound had an inhibition of 24.9%. Besides, the inhibition at 72 h, 10 µM in data set [6] was found to be 0%. Further, the half-life at 20 µM in [9] is 11.9 h. Besides, the dissociation constant Kd in data set [10] was 70.5 µM. For the same compound, the logKa in data set [11] was 4.15. Moreover, the peroxidation % in [8] was found to be 51.3%.

Turning to `COc1cc(C2/C(=C\c3cc(OC)c(OC)c(OC)c3)C(=O)c3cccn32)ccc1O` (centres undefined), the half-maximal effective concentration (EC50) in [2] was greater than 250 µM. The results for the Activity in data set [3], in data set [4] and in data set [5] were 32.6%, “Not Active” and “Not Active”, respectively. In data set [7], this compound displayed an inhibition of 23.6%. In data set [8], the peroxidation % stood at 67.1%.

Consider `COc1cc(C2/C(=C\c3ccc(OCc4ccccc4)c(OCc4ccccc4)c3)C(=O)c3cccn32)ccc1OCc1ccccc1` (centres undefined), for which the EC50 in [2] is greater than 250 µM. Besides, in [3], the Activity was 30.7%. The compound further gave an inhibition in [7] of 4.2%. Also, the inhibition at 72 h, 10 µM in [6] turned out to be 0%. For the same compound, the peroxidation % in data set [8] is 92.8%.

Consider `O=C1/C(=C/c2ccccc2)C(c2ccccc2)n2cccc21` (centres undefined), for which, in [3], the Activity is on record as 34.4%. This compound showed an inhibition in data set [7] of 1.4%. The inhibition at 72 h, 10 µM in data set [6] worked out at 41%. Further, the peroxidation % in [8] is reported as 55.1%.

As for `O=C1/C(=C/c2ccc(O)c(O)c2)C(c2ccccc2)n2cccc21` (centres undefined), in [2], the concentration giving a half-maximal response (EC50) amounted to 12.6 µM. The Activity in data set [3] is listed as 65.6%; in data set [4] it was “Active”; in [5], “Active”. Besides, in [7], the inhibition is 28.7%. Besides, in data set [6], the inhibition at 72 h, 10 µM was 0%. The Stability result in data set [12] was “Stable”. The equilibrium dissociation constant (Kd) in data set [10] stood at 2.2 µM. Further, the logKa in [11] was 5.65. Further, the peroxidation % in [8] came out at 57%.

Regarding `O=c1c(O)c(-c2ccc(O)c(O)c2)oc2cc(O)cc(O)c12` [QUERCETIN], the Activity in data set [3] was found to be 70.7%.

`COc1ccc(/C=C2/C(=O)c3cccn3C2c2ccc(OC)c(O)c2)cc1O` (centres undefined): the EC50 in data set [2] is greater than 250 µM. In addition, the Activity is listed as 53.7% in data set [3], “Active” in [4] and “Active” in data set [5]. For the same compound, the inhibition in data set [7] turned out to be 8.4%. Further, the inhibition at 72 h, 10 µM in data set [6] turned out to be 24%. For the same compound, in data set [8], the peroxidation % amounted to 71%.

Take `COc1cc(/C=C/C(=O)O)ccc1O` [FERULATE]: the concentration for a half-maximal effect (EC50) in [2] came out at 43.2 µM. For the same compound, the Activity in data set [3] worked out at 46.4%. Further, the peroxidation % in data set [8] was found to be 47%.

With `Cc1c(C)c2c(c(C)c1O)CCC(C)(C(=O)O)O2` (centres undefined) [TROLOX], in data set [2], the concentration for a half-maximal effect (EC50) came to 18.2 µM.

In the case of `COc1cc(/C=C2/C(=O)c3cccn3C2c2ccc(O)c(OC)c2)ccc1O` (centres undefined), the EC50 in data set [2] stood at 101 µM. Besides, the Activity is 57% in data set [3], “Active” in data set [4] and “Active” in data set [5]. In addition, the inhibition in data set [7] came out at 10.4%. Further, in data set [6], the inhibition at 72 h, 10 µM turned out to be 0%. In addition, in data set [8], the peroxidation % turned out to be 48.5%.

In the case of `COc1cc(C2/C(=C\c3ccc(O)c(O)c3)C(=O)c3cccn32)ccc1O` (centres undefined), the concentration for a half-maximal effect (EC50) in data set [2] was 12 µM. Also, the Activity in [3] is on record as 58%; in [4] it was “Active”; in [5] it was “Active”. Further, the inhibition in data set [7] came out at 26.1%. For the same compound, the inhibition at 72 h, 10 µM in data set [6] stood at 0%. Also, in data set [9], the half-life at 20 µM is 6.8 h. For the same compound, in [10], the Kd stood at 22.1 µM. Further, the logKa in [11] was found to be 4.65. In data set [8], the peroxidation % is 50.6%.

For the compound `COc1ccc(/C=C2/C(=O)c3cccn3C2c2ccc(O)c(OC)c2)cc1O` (centres undefined), in data set [2], the EC50 was greater than 250 µM. The figures for the Activity in data set [3], in [4] and in data set [5] were 57.7%, “Not Active” and “Not Active”, respectively. The inhibition in data set [7] came to 15.9%. Moreover, the inhibition at 72 h, 10 µM in [6] amounted to 0%. For the same compound, the peroxidation % in [8] is listed as 58.2%.

For the compound `COc1ccc(/C=C2/C(=O)c3cccn3C2c2ccc(O)c(OC)c2)c(OC)c1` (centres undefined), the concentration for a half-maximal effect (EC50) in [2] is greater than 250 µM. For the same compound, the Activity is 40.3% in data set [3], “Not Active” in data set [4] and “Not Active” in data set [5]. In addition, in [7], the inhibition came to 6%. For the same compound, the inhibition at 72 h, 10 µM in [6] is 38%. Besides, in [8], the peroxidation % is recorded as 67.5%.

Turning to `O=C1/C(=C/c2ccc(O)c(O)c2)C(c2ccc(O)c(O)c2)n2cccc21` (centres undefined), the concentration giving a half-maximal response (EC50) in data set [2] was 9.6 µM. Further, the Activity in data set [3] was 47.1%; in data set [4], “Active”; in data set [5], “Active”. In addition, in data set [7], the inhibition was determined as 27%. The inhibition at 72 h, 10 µM in data set [6] was 0%. For the same compound, in data set [9], the half-life at 20 µM is 6.4 h. For the same compound, in [10], the Kd came to 19.9 µM. Further, the logKa in [11] was found to be 4.7. For the same compound, the peroxidation % in [8] came out at 47%.
